In ChEMBL document CHEMBL4033604, “Cytotoxicity and Mechanism of Action of the Marine-Derived Fungal Metabolite Trichodermamide B and Synthetic Analogues” (J Nat Prod, 2017):
Active and inactive are the calls of the source.

Assays:
[1] = test system: HeLa; assay: Cytotoxicity against human HeLa cells after 48 hrs by SRB assay; type: functional, cell-based
Procedure, shortened: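 HeLa cells treated over a concentration range for 48 h; survival by sulforhodamine B staining relative to vehicle control; four-parameter nonlinear regression; IC50 and IC85 as concentrations giving 50% or 85% inhibition of cell density; time-zero cell density marks cytotoxicity threshold; mean ± SEM, n = 4 independent experiments in triplicate.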

[2] = test system: HeLa; assay: Cytotoxicity against human HeLa cells assessed as inhibition of colony formation pretreated for 4 hrs followed by compound washout measured after 10 days by crystal violet staining based assay; type: functional, cell-based
Procedure, shortened: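 HeLa plated at 150 cells per dish, exposed 4 h to DMSO or IC85 concentration, washed with PBS, regrown in fresh medium 10 days; fixed, stained with 0.5% crystal violet in 10% methanol, colonies counted; n = 3−5 experiments in duplicate; one-way ANOVA.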

[3] = test system: HeLa; assay: Induction of double stranded DNA breaks in human HeLa cells assessed as gamma-H2Ax phosphorylation at Ser139 residue at IC50 after 24 hrs by Hoechst 33342 staining-based indirect immunofluorescence microscopic method; type: cell-based
Procedure, shortened: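 HeLa exposed 24 h to IC50 concentration or 0.6% DMSO; fixed in ice-cold MeOH 5 min, blocked 10% bovine calf serum 20 min, anti-γH2A.X (Ser139) 2 h then Alexa Fluor 594 secondary 1 h at room temperature; nuclei counterstained Hoechst 33342; foci scored by fluorescence microscopy; n = 2 experiments in duplicate.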

[4] = test system: HeLa; assay: Induction of apoptosis in human HeLa cells assessed as upregulation of cleaved PARP protein levels at IC85 after 24 hrs by Western blot analysis; type: functional, cell-based
Procedure, shortened: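 HeLa treated with IC85 concentration or 0.1% DMSO over a 4, 8, 16, 24 h time course; whole-cell lysates (protease inhibitors, 50 mM NaF, 200 μM Na3VO4, 1 mM PMSF), equal protein on 12% Bis-Tris SDS-PAGE, PVDF blot probed for cleaved PARP with GAPDH loading control (1:1000); two independent experiments.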

[5] = test system: HeLa; assay: Cell cycle arrest in human HeLa cells at IC85 after 4 to 24 hrs by Krishan's reagent staining-based flow cytometric method; type: functional
[6] = test system: HeLa; assay: Cell cycle arrest in human HeLa cells assessed as accumulation at G2/M phase at IC85 after 24 hrs by Krishan's reagent staining-based flow cytometric method; type: functional
[7] = test system: CWR22R; assay: Cytotoxicity against human 22Rv1 cells after 24 to 72 hrs by MTT assay; type: functional, cell-based
[8] = Cytotoxicity against mouse lymphoma cells by MTT assay; type: functional, cell-based; conditions: Lymphoma cell
[9] = test system: LNCaP; assay: Cytotoxicity against human LNCAP cells after 24 to 72 hrs by MTT assay; type: functional, cell-based
[10] = test system: PC-3; assay: Cytotoxicity against human PC3 cells after 24 to 72 hrs by MTT assay; type: functional, cell-based
[11] = test system: HL-60; assay: Cytotoxicity against human HL60 cells; type: functional, cell-based
[12] = test system: A549; assay: Cytotoxicity against human A549 cells; type: functional, cell-based
[13] = test system: P388; assay: Cytotoxicity against mouse P388 cells; type: functional, cell-based

SMILES	IC50 [1] [µM]	IC85 [1] [µM]	also measured
COc1ccc2cc(N)c(=O)oc2c1OC	> 10	> 10	–
COc1ccc2cc(NC(=O)C3=NO[C@H]4CC(=O)C=C[C@@]4(O)C3)c(=O)oc2c1OC (relative stereo)	5.7	12	inhibition [2]: inactive; Activity [3]: inactive; Activity [4]: inactive; Activity [5]: inactive
CCOC(=O)C1=NO[C@H]2C=CC=C[C@@]2(O)C1	> 10	> 10	–
COc1ccc2cc(NC(=O)C3=NO[C@H]4C=C[C@@H]5O[C@@H]5[C@@]4(O)C3)c(=O)oc2c1OC	> 10	> 10	–
CCOC(=O)C1=NO[C@H]2CC(=O)C=C[C@@]2(O)C1	12	32	Activity [6]: Active; inhibition [2]: Active; Activity [3]: inactive
CNc1cc2ccc(OC)c(OC)c2oc1=O	> 10	> 10	–
CCOC(=O)C1=NO[C@H]2[C@@H]3O[C@@H]3C=C[C@@]2(O)C1	21	51	inhibition [2]: inactive; Activity [3]: inactive; Activity [4]: inactive; Activity [5]: inactive
COc1ccc([C@H]2SS[C@@]34C[C@]5(O)[C@H](Cl)C=C[C@@H](O)[C@@H]5ON3C(=O)[C@@H]2N(C)C4=O)c(O)c1OC	–	–	IC50 [7]: 0.51 to 5.11 µM; IC50 [8]: 2 µM; IC50 [9]: 0.51 to 5.11 µM; IC50 [10]: 0.51 to 5.11 µM
CCOC(=O)C1=NO[C@H]2CC(=O)[C@@H]3O[C@@H]3[C@@]2(O)C1 (relative stereo)	1.4	3.4	inhibition [2]: inactive; Activity [3]: inactive; Activity [4]: inactive; Activity [5]: inactive
COc1ccc2cc(NC(=O)C3=NO[C@H]4CC(=O)[C@@H]5O[C@@H]5[C@@]4(O)C3)c(=O)oc2c1OC	> 10	> 10	–
COc1ccc2cc(N(C)C(=O)C3=NO[C@H]4C=CC=C[C@@]4(O)C3)c(=O)oc2c1OC	> 10	> 10	–
COc1ccc2cc(NC(=O)[C@@]34C[C@]5(O)[C@@H](C=C[C@@H](O)[C@@H]5ON3)S4)c(=O)oc2c1OC	–	–	IC50 [11]: 84 µM; IC50 [12]: > 100 µM; IC50 [13]: > 100 µM
COc1ccc2cc(N(C)C(=O)C3=NO[C@H]4[C@@H]5O[C@@H]5C=C[C@@]4(O)C3)c(=O)oc2c1OC	> 10	> 10	–
COc1ccc2cc(NC(=O)C3=NO[C@H]4C=CC=C[C@@]4(O)C3)c(=O)oc2c1OC	> 10	> 10	–
COc1ccc2cc(N(C)C(=O)C3=NO[C@H]4C=C[C@@H]5O[C@@H]5[C@@]4(O)C3)c(=O)oc2c1OC	> 10	> 10	–
COc1ccc2cc(NC(=O)C3=NO[C@H]4[C@H](O)C=C[C@@H](O)[C@@]4(O)C3)c(=O)oc2c1OC [TRICHODERMAMIDE A]	> 10	> 10	IC50 [11]: 89 µM; IC50 [12]: > 100 µM; IC50 [13]: > 100 µM
COc1ccc2cc(NC(=O)C3=NO[C@H]4[C@H](O)C=C[C@@H](Cl)[C@@]4(O)C3)c(=O)oc2c1OC [TRICHODERMAMIDE B]	3.1	18	inhibition [2]: Active; Activity [3]: Active
CCOC(=O)C1=NO[C@H]2C=C[C@@H]3O[C@@H]3[C@@]2(O)C1	> 10	> 10	–
COc1ccc2cc(N(C)C(=O)C3=NO[C@H]4[C@H](O)C=C[C@@H](O)[C@@]4(O)C3)c(=O)oc2c1OC [TRICHODERMAMIDE C]	> 10	> 10	–
